Screens as filed in PubChem.
The list is not random: actives were taken first. Their share in the collection is about 1.9%.
STEP block – inhibitors of human striatal-enriched phosphatase STEP; P54829; recombinant STEP, OMFP fluorogenic substrate, fluorescence; actives 0.25% (n = 360,000); inhibition, % at 20 µM;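 active = inhibition at 20 µM, scaled per plate between control wells, above about 37%, limit read from the data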;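 also: 0% = DMSO with enzyme and substrate and 100% = substrate only without enzyme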
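material = STEP tyrosine phosphatase | reagent = fluorogenic phosphatase substrate OMFP at 25 µM final | doses = single compound dose of 20 µM, 1% DMSO final | schedule = 20 min reaction, room temperature, in the dark | measured by = fluorescence, 480/540 nm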
LMPTP block – LMPTP (human) inhibition | P24666 | recombinant LMPTP-A, OMFP fluorogenic substrate, fluorescence intensity | inhibition, % at 20 µM | actives 0.22% (n = 360,000);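 active = compounds that cut the enzyme signal by at least half of the control window in the single-dose screen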;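 also: plate controls were DMSO wells with enzyme plus substrate for no effect and substrate without enzyme for full effect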
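material = LMPTP-A | quantity = 0.625 nM enzyme | reagent = OMFP substrate, 400 µM final | buffer or medium = Bis-Tris pH 6.0, DTT, detergent | detection = endpoint fluorescence intensity from OMFP dephosphorylation | dosing = single 20 µM dose | read-out basis = % inhibition relative to no-enzyme and uninhibited control wells | control set = no-enzyme and uninhibited controls | timing = 50 min at room temperature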
FAS TE block – blocks the thioesterase domain of human fatty acid synthase; P49327; recombinant FAS-TE, OMFH fluorogenic substrate, fluorescence endpoint; inhibition, % at 15 µM; actives 0.67% (n = 360,000);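 active = compounds whose normalised, plate-corrected inhibition of enzyme fluorescence in the single-dose primary screen is 50% or more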;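 also: 0% = DMSO with enzyme and 100% = substrate without enzyme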
Scp-1 inhibitor – blocks human Scp-1 phosphatase activity. actives 0.88% (n = 340,000). Recombinant Scp1, phosphopeptide, malachite green phosphate absorbance. inhibition, % at 20 µM. Q9GZU7;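 active = inhibition above about 50% at 20 µM, limit read from the data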;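 also: plate controls were DMSO wells with enzyme for no effect and wells lacking enzyme for full effect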
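Test system: SCP-1 phosphatase catalytic domain, residues 76-261 | Compound dosing: One concentration, 20 µM, with 1.0% DMSO | Schedule: 45 min room-temperature reaction, 5 min colour, 30 min stabiliser | Detection: Absorbance at 630 nm | Read-out basis: % inhibition of SCP-1 phosphate liberation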
SUMO1-SIM PPI – alters human SUMO1 binding to SIM partners; P63165; SUMO1 binding to a labelled peptide, TR-FRET, 1 h; inhibition, % at 20 µM; actives 0.33% (n = 360,000); AID 602429; in the data active = inhibition above about 37%
FAS-TE inh conf – confirmation of human fatty acid synthase thioesterase inhibitors. recombinant FAS-TE, OMFH fluorogenic substrate, fluorescence. inhibition, % at 15 µM. actives 45% (n = 2,300). shares compounds with FAS TE block;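 active = compounds inhibiting the enzyme by at least 50% at 15 µM in any one of the replicates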;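 also: 0% = enzyme with DMSO only and 100% = wells lacking enzyme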
The depositor's hits bear a star; nt = no result given.

SMILES	STEP block	LMPTP block	FAS TE block	Scp-1 inhibitor	SUMO1-SIM PPI	FAS-TE inh conf
COc1ccc(CNC(=O)C[C@H]2C[C@H](C(=O)N3CCCCC3)[C@@]3(CCc4ccccc4)c4[nH]c5ccc(Cl)cc5c4CCN3C2=O)cc1OC	1	6	69*	0	-4	19
CCN(c1ccc(OC)cc1)S(=O)(=O)c1ccc2c(c1)CCN2C(=O)CCC(=O)O	-1	0	0	5	0	nt
Cc1ccc([N+](=O)[O-])cc1NC(=S)NCCc1ccccc1	2	0	56*	7	-20	71*
COc1cc2c(cc1[N+](=O)[O-])-c1ccc([N+](=O)[O-])cc1C2	3	1	0	nt	-75	nt
Cc1coc2c1C(=O)C(=O)c1c-2ccc2c1CCCC2(C)C	3	9	58*	-4	9	22
C[C@@]12C(=O)Nc3cc(F)c(F)cc3C(=O)N1[C@H]1c3cc(Cl)ccc3OC[C@@H]1[C@@H]2c1ccccc1	2	2	74*	-9	-9	36
Cc1ccc(S(=O)(=O)N2CC3C(=O)C[C@@H](c4ccccc4)N(S(=O)(=O)c4cccc(Cl)c4)C3CC2c2ccccc2)cc1 (some centres not stated)	nt	1	nt	nt	1	nt
O=C(C[C@H]1C[C@@H]2c3cc(NS(=O)(=O)c4ccccc4)ccc3O[C@@H]2[C@H](CO)O1)N1CCOCC1	2	-2	-5	nt	6	nt
CCOC(=O)c1cc2c(c(-c3ccccc3)n1)[C@H](CCO)N(S(=O)(=O)C(C)(C)C)C2	-3	0	-5	-14	6	nt
COc1cccc(-n2c(SCC(=O)Nc3sc4c(c3C(N)=O)CCC4)nc3ccccc3c2=O)c1	3	2	77*	-5	4	7
Nc1ccc(C(=O)OCC(=O)N2CCc3ccccc3C2)cc1[N+](=O)[O-]	0	2	23	6	-24	nt
C[C@H](NC(=O)C1CCN(C(=O)[C@@H]2CCCN2C(=O)OC(C)(C)C)CC1)C(=O)NCc1ccc(F)cc1	0	3	2	nt	15	nt
COc1ccc([C@@H]2CC(=O)[C@@H]3CN(S(=O)(=O)c4ccc(C)cc4)[C@H](c4ccccc4)C[C@@H]3N2S(=O)(=O)c2ccccc2)cc1	1	2	77*	nt	5	10
COc1ccc(CS(=O)(=O)CC(C)(O)c2ccccc2Cl)cc1 (configuration not stated)	-3	-3	-2	-8	3	nt
CCOC(=O)c1cc2c(=Cc3ccc(N(C)C)cc3)c3ccccc3n2[n+]1C	10	29	62*	17	-36	61*
CC(C)C(NCC(=O)Nc1ccccc1C(=O)NC1CC1)c1ccccc1 (configuration not stated)	-3	-1	2	-18	4	nt
CC(=O)Nc1ccc(NC(=O)C(C)OC(=O)c2ccc3c(c2)OCCO3)cc1 (configuration not stated)	-2	-2	-4	-2	0	nt
COc1ccc(CC(N)c2csc(NC(=O)Nc3ccccc3-c3ccccc3)n2)cc1 (configuration not stated)	3	2	-12	nt	-49	nt
CCOc1ccc(S(=O)(=O)N2CCC(C(=O)Nc3ccc(C)c(S(=O)(=O)N4CCOCC4)c3)CC2)cc1	-2	3	52*	-12	2	29
O=C(Nc1ccc(F)cc1)C(c1cc2ccccc2o1)N1CCN(C(=O)c2ccco2)CC1 (configuration not stated)	nt	-1	nt	nt	8	nt
Fc1ccccc1NC(=S)N1CCOCC1	3	0	-3	-4	3	nt
COc1ccc(CN2C(=O)C(CC(=O)NC3CCCCC3)CC(C(=O)N(C(C)C)C(C)C)=C2C)cc1 (configuration not stated)	0	0	-4	nt	-1	nt
O=C(OCC(=O)N1CCc2ccccc2C1)c1ccc(Cl)c([N+](=O)[O-])c1	0	1	72*	-8	-25	71*
